Calls of active or inactive are those of the source.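 The calls were made as follows: active = inhibitor of the AddAB recombination enzyme whose half-maximal inhibitory concentration is at or below 10 µM; inactive = half-maximal inhibitory concentration above 10 µM.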
Each compound was assayed on E. coli V3065 expressing H. pylori AddAB, T4 phage, OD growth (assay: growth inhibition of T4-infected E. coli expressing H. pylori AddAB, late-stage follow-up, AddAB inhibitor project, absorbance, E. coli V3065, powder samples, round 2 (AID 651942)).
How it was run: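 Replication – each compound tested in triplicate · Material – E. coli V3065 carrying H. pylori addAB+ · Medium – Cation Mueller Hinton broth · Probe or stimulus – mutant T4 phage, MOI 0.02 · Timing – 60 min preincubation, 18 h post-infection, 37 °C · Detection – optical density at 600 nm as bacterial growth measure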
With `CCn1cc(C(=O)O)c(=O)c2cnc(N3CCN(C(=S)Nc4ccccc4F)CC3)nc21` the IC50 was 7.65 µM.
In the case of `CCn1cc(C(=O)O)c(=O)c2cnc(N3CCN(C(=S)NC(=O)c4cccc(C)c4)CC3)nc21`, the IC50 is reported as 19 µM (inactive).
`CCn1cc(C(=O)O)c(=O)c2cnc(N3CCN(C(=S)Nc4cccc(C(F)(F)F)c4)CC3)nc21` showed an IC50 of 1.03 µM.
`CCn1cc(C(=O)O)c(=O)c2cnc(N3CCN(C(=S)Nc4ccccc4OC)CC3)nc21` was tested, and the IC50 was 30.6 µM (inactive).
Compound `CCn1cc(C(=O)O)c(=O)c2cnc(N3CCN(C(=S)Nc4ccc(Cl)cc4)CC3)nc21` has an IC50 of 6.5 µM.
With `CCn1cc(C(=O)O)c(=O)c2cnc(N3CCN(C(=S)NCc4ccccc4)CC3)nc21` the IC50 was 29.4 µM (inactive).
